Assay results of several laboratories.
Lines come from different studies, so protocols differ.
Target: Tyrosine-protein kinase CSK (CSK, Homo sapiens, UniProt P41240)

| Structure (SMILES) | assay | test system | conditions | endpoint | result |
| --- | --- | --- | --- | --- | --- |
| COc1cc2nccc(Oc3ccc(NC(=O)c4c5n(n(-c6ccc(F)cc6)c4=O)CCCC5)cc3)c2cc1OC | enzyme activity, inhibitor |  | 0.1 µM | inhibition | 2% |
| Cn1cc(Cl)c2c(Oc3c(F)cc(Nc4cc(Cl)nc(N)n4)cc3F)ccnc21 | cell-free assay, competition with immobilised ligand |  | 0.1 µM | remaining binding | 100% |
| COc1cc(Cl)c(C(=O)N[C@@H](CN[C@H]2CC[C@@H](N)CC2)Cc2ccc(C#N)cc2)cc1-c1ccc(CN[C@H](C)c2ccc(C)cc2)o1 | enzyme activity, inhibitor |  | 1 µM | remaining activity | 99% |
| Nc1nc(NC2CCCCC2)sc1C(=O)c1ccccc1 | enzyme activity, inhibitor |  | 10 µM | remaining activity | 95% |
| Cc1ccc(C(=O)Nc2ccc(CN3CCN(C)CC3)c(C(F)(F)F)c2)cc1C#Cc1cnc2cccnn12 | enzyme activity, inhibitor |  | 23.5 nM | remaining activity | 15% |
| Nc1nc(Nc2ccccc2)sc1C(=O)c1c(F)cccc1F | enzyme activity, inhibitor |  | 10 µM | remaining activity | 90% |
| Oc1ccc(-c2nc(-c3ccncc3)c(-c3ccc(F)cc3)[nH]2)cc1 | enzyme activity, inhibitor |  | 0.5 µM | remaining activity | 93.7% |
| CC(=O)N1CCC(c2ccc(C(=O)NC(=N)N)cc2C(F)(F)F)CC1 | cell-free assay, competition with immobilised ligand |  | 1 µM | remaining binding | 100% |
| C#Cc1cccc(Nc2ncnc3cc(OCCOC)c(OCCOC)cc23)c1 | cell-free assay, inhibitor |  | 0.5 µM | remaining signal | 100% |
| c1nc2c(Nc3ccc4c(c3)OCCO4)nc(Nc3ccc4c(c3)OCCO4)nc2[nH]1 | enzyme activity, inhibitor |  | 10 µM | activity vs control | 18% |
| Cc1ccc(Nc2nccc(N(C)c3ccc4c(C)n(C)nc4c3)n2)cc1S(N)(=O)=O | enzyme activity, inhibitor |  | 0.3 µM | inhibition | -6% |
| Cn1nc(C(=O)NCc2ccc(C(=O)O)cc2)cc1-c1ccc2[nH]ccc2c1 | cell-free assay, competition with immobilised ligand |  | 0.1 µM | remaining binding | 94% |
| CC(C)(C)c1nc2c(s1)c1nc(N)ncc1c1ccc(NS(=O)(=O)c3c(F)cccc3F)c(F)c12 | enzyme activity, inhibitor, radiometric |  | 1 µM | remaining activity | 87% |
| O=C1NC(=O)c2cc(Nc3ccc(F)cc3)c(Nc3ccc(F)cc3)cc21 | enzyme activity, inhibitor |  | 0.5 µM | remaining activity | 92% |
| CS(=O)(=O)Nc1cccc(-c2csc(NC(=O)CSc3nc4nccnc4c(=O)n3CCc3ccccc3)n2)c1 | enzyme activity, inhibitor |  | 10 µM | inhibition | 4% |
| Oc1cccc(-c2nc(N3CCOCC3)c3oc4ncccc4c3n2)c1 | enzyme activity, inhibitor |  | 10 µM | remaining activity | 101% |
| CCCOc1ccc([C@@H]2[C@@H](C(=O)O)[C@H](c3ccc4c(c3)OCO4)CN2CC(=O)Nc2c(CC)cccc2CC)cc1 | cell-free assay, competition with immobilised ligand |  | 1 µM | remaining binding | 91% |

| Structure (SMILES) | assay | test system | conditions | endpoint | result |
| --- | --- | --- | --- | --- | --- |
| Cn1c(=O)n(-c2ccc(C(C)(C)C#N)cc2)c2c3cc(-c4cnc5ccccc5c4)ccc3ncc21 | enzyme activity, inhibitor |  | 10 µM | remaining activity | 100% |
| CCN1CCN(Cc2ccc(NC(=O)c3ccc(C)c(Oc4ccnc5[nH]ccc45)c3)cc2C(F)(F)F)CC1 | target engagement in cells, inhibitor, chemoproteomics | A-375 | 0.5 µM | inhibition | -14.9% |
| CNC(=O)c1cc(Oc2ccc(NC(=O)Nc3ccc(Cl)c(C(F)(F)F)c3)cc2)ccn1 | enzyme activity, inhibitor |  | 0.3 µM | inhibition | -7% |
| Cc1cc(NC(=O)c2cccc3cc(-c4cccc5[nH]nc(N)c45)ccc23)ccc1F | enzyme activity, inhibitor |  | 0.1 µM | activity vs control | 97% |
| Cc1ccc(C(=O)NCc2ccsc2)cc1C#Cc1cn(C(C)C)c2ncnc(N)c12 | enzyme activity, inhibitor |  | 1 µM | activity vs control | 26% |
| Cc1cnc(NC2CCOCC2)nc1-n1cnc(C(=O)NC(CN)c2cc(F)cc(Cl)c2)c1 (stereo not drawn) | enzyme activity, inhibitor, radiometric |  | 1 µM | remaining activity | 110% |
| COc1cc(Nc2cnc(C#N)c(O[C@H](C)CN(C)C)n2)ncc1-c1cnn(C)c1 | enzyme activity, inhibitor, radiometric |  | 1 µM | remaining activity | 83% |
| CN(C)C(=O)Cn1cc(-c2nc([C@@](C)(c3ccc(-c4cnc(N)nc4)cc3)C3CC3)no2)cn1 | cell-free assay, competition with immobilised ligand |  | 1 µM | remaining binding | 100% |
| O=C1Nc2ccc(Cl)cc2C1=Cc1cc(Cl)c(O)c(Cl)c1 | enzyme activity, inhibitor |  | 0.5 µM | remaining activity | 85% |
| Cc1nc(Cc2cccc(C(F)(F)F)c2)sc1-c1ccc(C(N)=O)nc1 | cell-free assay, competition with immobilised ligand |  | 1 µM | remaining binding | 88% |
| O=C(Nc1cnn(-c2csc(C(=O)NC3COC3)c2)c1)Nc1ccccc1Cl | enzyme activity, inhibitor |  | 5 µM | remaining activity | 99.2% |
| COc1cc2ncnc(Nc3ccc(Oc4ccccc4)c(C)c3C)c2cc1OC | enzyme activity, inhibitor |  | 1 µM | inhibition | 49% |
| C[C@H](c1cccc(C#N)c1)n1cc(Cl)cc(C(N)=O)c1=N | cell-free assay, competition with immobilised ligand |  | 1 µM | remaining binding | 100% |
| CCN(CC)CCNC(=O)c1c(C)[nH]c(/C=C2\C(=O)Nc3ccc(F)cc32)c1C | enzyme activity, inhibitor |  | 0.3 µM | inhibition | -8% |
| CO[C@@H](C)c1c(Nc2ccc([C@H](N(C)C(=O)C3CCS(=O)(=O)CC3)C(F)(F)F)cc2)cnc2cc(Cl)nn12 | cell-free assay, competition with immobilised ligand |  | 1 µM | remaining binding | 100% |
| FC(F)(F)Oc1cccc(-c2cnc3ccc(-c4ccncc4)nn23)c1 | enzyme activity, inhibitor, radiometric |  | 1 µM | activity vs control | 97% |
